Results as given in ChEMBL document CHEMBL3351525, “Synthesis of tripeptides containing D-Trp substituted at the indole ring, assessment of opioid receptor binding and in vivo central antinociception” (J Med Chem, 2014).
pKi: −log10 of the molar value. Calls of active or inactive are those of the source. Where a SMILES comes first, the peptide text is derived from it. [ ]: non-standard residue; d: D form.

What was measured:
[1] = target: Delta-type opioid receptor (Homo sapiens, UniProt P41143); assay: Displacement of [3H]diprenorphine from human delta opioid receptor expressed in HEK293 cells by scintillation counting; format: cell-based
Delta-type opioid receptor, sequence (P41143 whole entry): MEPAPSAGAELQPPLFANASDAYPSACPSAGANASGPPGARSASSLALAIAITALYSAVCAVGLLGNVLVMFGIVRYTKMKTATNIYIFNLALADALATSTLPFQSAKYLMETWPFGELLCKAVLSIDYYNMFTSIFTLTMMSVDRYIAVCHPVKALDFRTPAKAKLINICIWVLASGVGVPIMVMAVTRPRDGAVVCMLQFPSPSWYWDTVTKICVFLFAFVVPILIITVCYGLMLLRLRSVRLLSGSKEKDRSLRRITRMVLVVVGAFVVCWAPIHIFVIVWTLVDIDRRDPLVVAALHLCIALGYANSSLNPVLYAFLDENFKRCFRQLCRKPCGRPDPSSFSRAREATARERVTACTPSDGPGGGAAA

[2] = target: Kappa-type opioid receptor (Homo sapiens, UniProt P41145); assay: Displacement of [3H]U69593 from human kappa opioid receptor expressed in HEK293 cells by scintillation counting; format: cell-based
Kappa-type opioid receptor, sequence (P41145 whole entry): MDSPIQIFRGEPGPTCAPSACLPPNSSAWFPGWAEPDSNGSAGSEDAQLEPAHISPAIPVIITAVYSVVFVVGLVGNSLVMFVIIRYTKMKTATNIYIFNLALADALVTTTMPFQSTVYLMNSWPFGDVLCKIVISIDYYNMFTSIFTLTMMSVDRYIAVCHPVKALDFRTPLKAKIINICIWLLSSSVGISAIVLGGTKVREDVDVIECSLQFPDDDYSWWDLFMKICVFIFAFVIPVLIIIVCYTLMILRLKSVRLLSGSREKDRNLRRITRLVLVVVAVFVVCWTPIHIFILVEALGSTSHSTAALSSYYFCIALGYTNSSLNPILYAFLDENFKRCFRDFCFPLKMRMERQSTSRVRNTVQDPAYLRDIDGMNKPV

[3] = target: Mu-type opioid receptor (Homo sapiens, UniProt P35372); assay: Displacement of [3H]DAMGO from human mu opioid receptor expressed in HEK293 cells by scintillation counting; format: cell-based
Mu-type opioid receptor, sequence (P35372 whole entry): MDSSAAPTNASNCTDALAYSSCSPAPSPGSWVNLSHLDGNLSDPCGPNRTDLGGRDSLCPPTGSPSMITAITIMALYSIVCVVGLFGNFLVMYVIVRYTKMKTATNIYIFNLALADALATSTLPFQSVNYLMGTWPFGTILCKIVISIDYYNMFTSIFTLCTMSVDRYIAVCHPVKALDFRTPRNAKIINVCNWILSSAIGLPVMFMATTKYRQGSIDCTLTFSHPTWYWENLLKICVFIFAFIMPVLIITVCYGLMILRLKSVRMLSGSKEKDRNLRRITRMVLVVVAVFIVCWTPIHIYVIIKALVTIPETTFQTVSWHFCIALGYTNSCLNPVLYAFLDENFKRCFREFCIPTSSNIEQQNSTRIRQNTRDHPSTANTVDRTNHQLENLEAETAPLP

[4] = test system: Mus musculus; assay: Antinociceptive activity in CD-1 mouse assessed as increase in tail-flick latency period at 20 mg/kg, ip at 15 mins by tail flick test; format: functional; conditions: for MPE: route intraperitoneal
[5] = test system: Mus musculus; assay: Toxicity in icv dosed CD-1 mouse assessed as straub tail; format: organism-based; conditions: in vivo, icv_or_intrathecal
[6] = test system: Mus musculus; assay: Toxicity in icv dosed CD-1 mouse assessed as locomotor activity; format: organism-based; conditions: in vivo, icv_or_intrathecal
[7] = test system: Mus musculus; assay: Toxicity in icv dosed CD-1 mouse assessed as circling behavior; format: organism-based; conditions: in vivo, icv_or_intrathecal
[8] = test system: Mus musculus; assay: Toxicity in icv dosed CD-1 mouse assessed as grooming; format: organism-based; conditions: in vivo, icv_or_intrathecal
[9] = test system: Mus musculus; assay: Antinociceptive activity in CD-1 mouse assessed as increase in tail-flick latency period at 20 mg/kg, ip at 30 mins by tail flick test; format: functional; conditions: for MPE: route intraperitoneal
[10] = test system: Mus musculus; assay: Antinociceptive activity in CD-1 mouse assessed as increase in tail-flick latency period at 5 microg, icv at 10 mins by tail flick test; format: functional
[11] = test system: Mus musculus; assay: Antinociceptive activity in icv dosed CD-1 mouse assessed as increase in tail-flick latency period at 10 mins by tail flick test; format: functional, organism-based
How it was run: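 Hot-water (52 ± 0.5 °C) tail-immersion test after icv injection at 2.5, 5 or 10 μg/mouse, compared with vehicle. Withdrawal latency measured with a 10 s cutoff. Response expressed as % maximal possible effect (MPE%).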

[12] = test system: Mus musculus; assay: Antinociceptive activity in CD-1 mouse assessed as increase in tail-flick latency period at 40 mg/kg, ip at 30 mins by tail flick test; format: functional; conditions: route intraperitoneal
[13] = test system: Mus musculus; assay: Antinociceptive activity in CD-1 mouse assessed as increase in tail-flick latency period at 10 microg, icv at 10 mins by tail flick test; format: functional
[14] = test system: Mus musculus; assay: Antinociceptive activity in ip dosed CD-1 mouse assessed as increase in tail-flick latency period at 30 mins by tail flick test; format: functional, organism-based
How it was run: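 Tail immersed in 52 ± 0.5 °C water; withdrawal latency measured. Pre-treatment control latency recorded; mice not flicking within 5 s excluded. Vehicle or peptide given ip at 10, 20 or 40 mg/kg. Latency read at 5, 15, 30, 45 and 60 min post-dose, 10 s cutoff. Response expressed as % maximal possible effect (MPE%).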

[15] = test system: Mus musculus; assay: Antinociceptive activity in CD-1 mouse assessed as increase in tail-flick latency period at 2.5 microg, icv at 10 mins by tail flick test; format: functional
[16] = Stability in mouse serum assessed as drug degradation after 3 hrs incubation; format: ADME; conditions: read-out: Drug degradation
How it was run: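 Peptide incubated in mouse serum for 3 h; degradation assessed.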

Row | Structure (SMILES) | pKi [3] | pKi [1] | pKi [2] | Activity [5] | Activity [6] | Activity [7] | Activity [8] | also measured
1 | CC(=O)N[C@H](Cc1c(C)[nH]c2c(Br)cccc12)C(=O)N[C@@H](Cc1ccccc1)C(=O)NCC(N)=O | 8.39 | < 4.00 | < 4.00 | Non-toxic | Non-toxic | Non-toxic | Non-toxic | MPE [4]: 33%; MPE [9]: 32%
2 | CC(=O)N[C@H](Cc1c[nH]c2ccccc12)C(=O)N[C@@H](Cc1ccccc1)C(N)=O (Ac-[dW]-Phe-NH2) |  |  |  | Non-toxic | Non-toxic | Non-toxic | Non-toxic | Activity [4]: inactive; Activity [9]: inactive
3 | CC(=O)N[C@H](Cc1c[nH]c2ccccc12)C(=O)N[C@@H](Cc1ccccc1)C(=O)NCC(N)=O (Ac-[dW]-Phe-Gly-NH2) |  |  |  | Non-toxic | Non-toxic | Non-toxic | Non-toxic | MPE [4]: 19%; MPE [9]: 37%
4 | CC(=O)N[C@H](Cc1c[nH]c2c(Br)cccc12)C(=O)N[C@@H](Cc1ccccc1)C(=O)NCC(N)=O | 6.72 | < 4.00 | < 4.00 |  |  |  |  | 
5 | CC(=O)N[C@H](Cc1c[nH]c2ccc([N+](=O)[O-])cc12)C(=O)N[C@@H](Cc1ccccc1)C(=O)NCC(N)=O | 7.28 | < 4.00 | < 4.00 | Non-toxic | Non-toxic | Non-toxic | Non-toxic | Activity [10]: 49%; Activity [11]: Dose-dependent effect; MPE [12]: 48%; Activity [13]: 47%; Activity [14]: Dose-dependent effect; Activity [15]: 25%; metabolised at 3 h [16]: 7%
6 | O=C1CNC(=O)[C@H](Cc2ccccc2)NC(=O)[C@@H](Cc2c[nH]c3ccccc23)NC(=O)CNC(=O)[C@H](Cc2ccc(O)cc2)N1 | 8.44 | 7.62 | < 4.00 | Non-toxic | Non-toxic | Non-toxic | Non-toxic | MPE [4]: 22%; metabolised at 3 h [16]: < 10%; MPE [9]: 32%

Further lines, with some results ahead:

Row | pKi [3] | Structure (SMILES) | pKi [1] | pKi [2] | Activity [5] | Activity [6] | Activity [7] | Activity [8] | also measured
7 | 6.94 | CC(=O)N[C@H](Cc1c[nH]c2ccc(Br)cc12)C(=O)N[C@@H](Cc1ccccc1)C(=O)NCC(N)=O | < 4.00 | < 4.00 |  |  |  |  | 
8 | 7.68 | CC(=O)N[C@H](Cc1c[nH]c2ccc(Cl)cc12)C(=O)N[C@@H](Cc1ccccc1)C(=O)NCC(N)=O |  |  |  |  |  |  | 
9 | < 4.00 | CC(=O)N[C@H](Cc1c(C)[nH]c2ccc(Cl)cc12)C(=O)N[C@@H](Cc1ccccc1)C(=O)NCC(N)=O |  |  |  |  |  |  | 
10 | < 4.00 | CC(=O)N[C@H](Cc1c[nH]c2c(C)cccc12)C(=O)N[C@@H](Cc1ccccc1)C(=O)NCC(N)=O |  |  |  |  |  |  | 
11 | < 4.00 | CC(=O)N[C@H](Cc1c[nH]c2cc(Cl)ccc12)C(=O)N[C@@H](Cc1ccccc1)C(=O)NCC(N)=O |  |  |  |  |  |  | 
12 | < 4.00 | CC(=O)N[C@H](Cc1c[nH]c2ccc(F)cc12)C(=O)N[C@@H](Cc1ccccc1)C(=O)NCC(N)=O |  |  |  |  |  |  | 
13 | 6.50 | CC(=O)N[C@H](Cc1c(C)[nH]c2ccccc12)C(=O)N[C@@H](Cc1ccccc1)C(=O)NCC(N)=O | < 4.00 | < 4.00 |  |  |  |  | 
14 | 6.37 | CC(=O)N[C@H](Cc1c[nH]c2ccc(C)cc12)C(=O)N[C@@H](Cc1ccccc1)C(=O)NCC(N)=O | < 4.00 | < 4.00 |  |  |  |  | 
15 | 8.24 | CC(=O)N[C@H](Cc1c[nH]c2cc(F)ccc12)C(=O)N[C@@H](Cc1ccccc1)C(=O)NCC(N)=O |  |  |  |  |  |  | 
